What was measured:
Type in all cases: functional
[1] = test system: Rattus norvegicus; assay: Antiallergic activity by rat passive cutaneous anaphylaxis (PCA) assay when administered per orally;value ranges between (1.4-4.6.); details: po
Procedure, shortened: (§1)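 Rats were passively sensitized intradermally with diluted reaginic anti-ovalbumin serum 24 h before challenge. Compound was suspended in 1% acacia and dosed by oral feeding needle at 1 mL/kg. After 20-30 min, rats were challenged with 0.02 mg ovalbumin in 0.5 mL 2% Evans Blue. Blued areas were measured 30 min after challenge. Six rats per dose; ED50 is 50% area reduction from control, with 95% confidence limits.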

[2] = test system: Rattus norvegicus; assay: Antiallergic activity by rat passive cutaneous anaphylaxis (PCA) assay when administered iv;value ranges between (0.07-1.70).
Procedure, shortened: (§2)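 Male rats sensitized by id injection of diluted rat anti-ovalbumin reaginic serum (0.1 mL each side of shaved back). 24 h later, compound in saline was mixed with 5 mg ovalbumin in 0.5 mL 2% Evans Blue and given iv at 1 mL/kg. Blued-spot diameters were read 30 min later. Six rats per group; ED50 is 50% area reduction versus control, with 95% confidence limits.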

[3] = test system: Rattus norvegicus; assay: Antiallergic activity by rat passive cutaneous anaphylaxis (PCA) assay when administered per orally;value ranges between( 0.4-3.0.); details: po; procedure, shortened: as §1
[4] = test system: Rattus norvegicus; assay: Antiallergic activity by rat passive cutaneous anaphylaxis (PCA) assay when administered per orally; details: po; procedure, shortened: as §1
[5] = test system: Rattus norvegicus; assay: Antiallergic activity by rat passive cutaneous anaphylaxis (PCA) assay when administered per orally;value ranges between (0.4-0.8.); details: po; procedure, shortened: as §1
[6] = test system: Rattus norvegicus; assay: Antiallergic activity by rat passive cutaneous anaphylaxis (PCA) assay when administered per orally.;value ranges between (1.3-3.2); details: po; procedure, shortened: as §1
[7] = test system: Rattus norvegicus; assay: antiallergic activity by rat passive cutaneous anaphylaxis (PCA) assay when administered iv; procedure, shortened: as §2
[8] = test system: Rattus norvegicus; assay: Antiallergic activity by rat passive cutaneous anaphylaxis (PCA) assay when administered per orally;value ranges between (0.64-6.67).; details: po; procedure, shortened: as §1
[9] = test system: Rattus norvegicus; assay: Antiallergic activity by rat passive cutaneous anaphylaxis (PCA) assay when administered iv;value ranges between (0.07-0.4.); procedure, shortened: as §2
[10] = test system: Rattus norvegicus; assay: Antiallergic activity by rat passive cutaneous anaphylaxis (PCA) assay when administered per orally;value ranges between (0.15-0.94.); details: po; procedure, shortened: as §1
[11] = test system: Rattus norvegicus; assay: Antiallergic activity by rat passive cutaneous anaphylaxis (PCA) assay when administered iv;value ranges between (0.2-1.1).; procedure, shortened: as §2
[12] = test system: Rattus norvegicus; assay: Antiallergic activity by rat passive cutaneous anaphylaxis (PCA) assay when administered per orally;value ranges between (1.0-4.8).; details: po; procedure, shortened: as §1
[13] = test system: Rattus norvegicus; assay: Antiallergic activity by rat passive cutaneous anaphylaxis (PCA) assay when administered per orally;value ranges between (0.11-0.75.); details: po; procedure, shortened: as §1
[14] = test system: Rattus norvegicus; assay: Antiallergic activity by rat passive cutaneous anaphylaxis (PCA) assay when administered iv;value ranges between 0.23-2.24; procedure, shortened: as §2
[15] = test system: Rattus norvegicus; assay: Antiallergic activity by rat passive cutaneous anaphylaxis (PCA) assay when administered perorally; value ranges between (1.3-3.3); details: po; procedure, shortened: as §1
[16] = test system: Rattus norvegicus; assay: Antiallergic activity by rat passive cutaneous anaphylaxis (PCA) assay when administered per orally;value ranges between (0.5-3.27); details: po; procedure, shortened: as §1
[17] = test system: Rattus norvegicus; assay: Antiallergic activity by rat passive cutaneous anaphylaxis (PCA) assay when administered iv.;value ranges between (0.04-0.3); procedure, shortened: as §2
[18] = test system: Rattus norvegicus; assay: Antiallergic activity by rat passive cutaneous anaphylaxis (PCA) assay when administered perorally; value ranges between (0.4-2.3.); details: po; procedure, shortened: as §1
[19] = test system: Rattus norvegicus; assay: Antiallergic activity by rat passive cutaneous anaphylaxis (PCA) assay when administered iv;value ranges between (0.56-2.74); procedure, shortened: as §2

SMILES | ED50 [4] [mg/kg] | also measured
NCCO.O=C(O)C(=O)Nc1nc(-c2ccc([N+](=O)[O-])cc2)cs1 |  | ED50 [1]: 2.5 mg/kg
CN(C)c1cccc(-c2csc(NC(=O)C(=O)O)n2)c1.NCCO |  | ED50 [2]: 0.35 mg/kg; ED50 [3]: 1.7 mg/kg
NCCO.O=C(O)C(=O)Nc1nc(-c2ccncc2)cs1 | > 3 | 
CCOC(=O)C(=O)Nc1nc(-c2ccc(OC)c(OC)c2)cs1 | ~3 | 
CC(=O)Nc1ccc(-c2csc(NC(=O)C(N)=O)n2)cc1 | > 10 | 
CCOc1ccc(-c2csc(NC(=O)C(=O)O)n2)cc1.NCCO |  | ED50 [5]: 0.54 mg/kg
CCOC(=O)C(=O)Nc1nc(-c2ccc(OCC)cc2)cs1 |  | ED50 [6]: 2.1 mg/kg
NCCO.O=C(O)C(=O)Nc1nc(-c2cccnc2)cs1 | > 10 | 
Cc1cc(-c2csc(NC(=O)C(=O)O)n2)ccc1O.NCCO | ~1 | 
CCOC(=O)C(=O)Nc1nc(-c2ccc(OC)cc2O)cs1 | ~1 | 
COc1cc(-c2csc(NC(=O)C(=O)O)n2)ccc1O.NCCO |  | ED50 [7]: < 0.1 mg/kg; ED50 [8]: 2.1 mg/kg
NCCO.O=C(O)C(=O)Nc1nc(-c2ccc(O)c(O)c2)cs1 | 0.1 | ED50 [7]: 0.08 mg/kg
COc1cc(OC)cc(-c2csc(NC(=O)C(=O)O)n2)c1 | ~1 | ED50 [7]: ~0.1 mg/kg
CCOC(=O)C(=O)Nc1nc(-c2cc(OC)ccc2OC)cs1 | > 10 | 
CCOC(=O)C(=O)Nc1nc(-c2cc(OC)cc(OC)c2)cs1 | ~10 | 
CC(=O)N1c2ccccc2Sc2ccc(-c3csc(NC(=O)C(=O)O)n3)cc21.NCCO | ~10 | 
CCCCOC(=O)C(=O)Nc1nc(-c2ccc(C(=O)OCC)cc2)cs1 | > 10 | 
CCOC(=O)C(=O)Nc1nc(-c2ccc(O)c(O)c2)cs1 | 1.4 | 
CCOC(=O)C(=O)Nc1nc(-c2ccc3c(c2)OCC(CN2CCCCC2)O3)cs1 (configuration not stated) | > 10 | 
CCOC(=O)C(=O)Nc1nc(-c2ccc3c(c2)OCCO3)cs1 | > 10 | 
CCCC(=O)Nc1ccc(-c2csc(NC(=O)C(=O)OCC)n2)cc1 | > 10 | ED50 [7]: < 0.3 mg/kg

SMILES | ED50 [4] [mg/kg] | also measured
CC(=O)Nc1ccc(-c2csc(NC(=O)C(=O)O)n2)cc1 |  | ED50 [9]: 0.16 mg/kg; ED50 [10]: 0.37 mg/kg
CCOC(=O)C(=O)Nc1nc(-c2ccc3oc(C)c(C)c(=O)c3c2)cs1 | > 3 | 
COc1ccc(-c2csc(NC(=O)C(=O)O)n2)c(OC)c1 | > 10 | ED50 [11]: 0.39 mg/kg
CCOC(=O)C(=O)Nc1nc(-c2ccc(C(=O)OCC)cc2)cs1 | > 10 | 
NCCO.O=C(O)C(=O)Nc1nc(-c2ccc(Sc3ccccc3)cc2)cs1 | > 30 | 
CCOC(=O)C(=O)Nc1nc(-c2cccc(O)c2)cs1 | > 10 | 
CCOC(=O)C(=O)Nc1nc(-c2ccc(O)c(C)c2)cs1 |  | ED50 [12]: 2.2 mg/kg
CCOC(=O)C(=O)Nc1nc(-c2ccc(NC(C)=O)cc2)cs1 |  | ED50 [13]: 0.29 mg/kg
CCOC(=O)C(=O)Nc1nc(-c2ccccc2C(=O)OC)cs1 | > 10 | 
CC(=O)c1cc(-c2csc(NC(=O)C(=O)O)n2)ccc1O.NCCO.NCCO | ~1 | ED50 [14]: 0.71 mg/kg
NC(=O)C(=O)Nc1ccc(-c2csc(NC(=O)C(N)=O)n2)cc1 | ~1 | 
Cc1sc(NC(=O)C(=O)O)nc1-c1ccccc1.NCCO |  | ED50 [15]: 2.5 mg/kg
CCOC(=O)C(=O)Nc1nc(-c2ccc(NC(=O)C(F)(F)F)cc2)cs1 | ~1 | 
CCOC(=O)C(=O)Nc1nc(-c2ccc(N(C)C)cc2)cs1 | ~1 | ED50 [7]: ~0.3 mg/kg
COC(=O)C(=O)Nc1nc(-c2ccc(OC)c(OC)c2)cs1 |  | ED50 [16]: 1.2 mg/kg
Cc1cc(O)ccc1-c1csc(NC(=O)C(=O)O)n1.NCCO | > 10 | ED50 [7]: 1 mg/kg
NCCO.O=C(O)C(=O)Nc1nc(-c2ccc(F)cc2)cs1 |  | ED50 [17]: 0.11 mg/kg; ED50 [18]: 0.9 mg/kg
NCCO.O=C(O)C(=O)Nc1nc(-c2ccc(Oc3ccccc3)cc2)cs1 | > 10 | 
O=C([O-])c1cc(=O)c2c(OCC(O)COc3cccc4oc(C(=O)[O-])cc(=O)c34)cccc2o1.[Na+].[Na+] [CROMOLYN SODIUM] |  | ED50 [19]: 1.24 mg/kg
CCOC(=O)C(=O)Nc1nc(-c2ccc(OC)cc2)cs1 [TIOXAMAST] | ~10 | 

Source: ChEMBL document CHEMBL1122270, “N-(4-substituted-thiazolyl)oxamic acid derivatives, a new series of potent, orally active antiallergy agents” (1983)
